Data taken from publication PMC6880868 (Cancer cell, 2019).

How the values were obtained:
[1] = Pharmacokinetics in tumor-bearing mice; type: in vivo, NOD/SCID female mice; details: single i.v. dose 25 mg/kg; 1, 3 and 6 hr
Outline: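 In NOD/SCID female mice with subcutaneous MOLM-16 xenografts, mice were dosed i.v. Blood and tissues were collected at the indicated times, and drug levels were measured by a pharmacokinetics core.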

[2] = test system: SU-DHL-1 and SUP-M2 cells; assay: Annexin V apoptosis assay; type: cell-based, human; details: 48 hr
Outline: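 Cells collected at the end of treatment, washed in cold PBS, stained with an Annexin V-FLUOS kit per the maker's protocol, and analysed by flow cytometry.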

STAT3 = STAT3 (Homo sapiens, UniProt P40763); assay: Bio-Layer Interferometry binding, STAT3
Chain of STAT3 (P40763 127-688): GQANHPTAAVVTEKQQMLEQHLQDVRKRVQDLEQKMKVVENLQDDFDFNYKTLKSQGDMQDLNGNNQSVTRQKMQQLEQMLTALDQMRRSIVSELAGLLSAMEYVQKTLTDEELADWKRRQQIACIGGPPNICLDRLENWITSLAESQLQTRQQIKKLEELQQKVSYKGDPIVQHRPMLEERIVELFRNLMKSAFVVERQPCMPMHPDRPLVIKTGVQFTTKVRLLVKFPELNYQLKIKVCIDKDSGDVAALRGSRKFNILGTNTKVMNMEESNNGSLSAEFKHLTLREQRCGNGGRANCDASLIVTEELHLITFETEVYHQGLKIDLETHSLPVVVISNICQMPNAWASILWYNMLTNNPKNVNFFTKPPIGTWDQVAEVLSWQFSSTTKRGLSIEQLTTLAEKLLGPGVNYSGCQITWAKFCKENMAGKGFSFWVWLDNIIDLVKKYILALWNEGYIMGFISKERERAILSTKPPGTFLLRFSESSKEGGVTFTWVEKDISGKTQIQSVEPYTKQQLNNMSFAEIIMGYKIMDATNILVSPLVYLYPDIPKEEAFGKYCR
Outline: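 Recombinant human STAT3 was biotinylated and binding measured by Bio-Layer Interferometry for Kd. Selectivity was taken from Kd values against other STATs.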

[3] = test system: transcriptional activities of STAT1 or STAT5A/B; assay: STAT1 and STAT5 dependent reporter cell lines; type: cell-based; details: STAT-dependent reporter cell lines
Outline: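 Reporter cells (1000–2000) were seeded in duplicate plates, one for luciferase and one for CellTiter-Glo viability. Test compound was added 4–6 hr later, and cells were cultured 24 or 48 hr. Firefly and Renilla luciferase were read, and signals were normalised to cell number from the viability plate.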

mutated STAT3 proteins [4] = assay: Degradation of mutated STAT3 proteins in cells; type: cell-based, human
mutated STAT3 proteins [5] = biological target: mutated STAT3 proteins (Homo sapiens, UniProt P40763, Y705F); assay: Degradation of mutated STAT3 proteins in cells; type: cell-based; details: DLD-1/STAT3 Y705F/Y705F cells, 1 μM, 24 hr
Chain of mutated STAT3 proteins (Homo sapiens, UniProt P40763, Y705F) (Q96SW2 whole entry): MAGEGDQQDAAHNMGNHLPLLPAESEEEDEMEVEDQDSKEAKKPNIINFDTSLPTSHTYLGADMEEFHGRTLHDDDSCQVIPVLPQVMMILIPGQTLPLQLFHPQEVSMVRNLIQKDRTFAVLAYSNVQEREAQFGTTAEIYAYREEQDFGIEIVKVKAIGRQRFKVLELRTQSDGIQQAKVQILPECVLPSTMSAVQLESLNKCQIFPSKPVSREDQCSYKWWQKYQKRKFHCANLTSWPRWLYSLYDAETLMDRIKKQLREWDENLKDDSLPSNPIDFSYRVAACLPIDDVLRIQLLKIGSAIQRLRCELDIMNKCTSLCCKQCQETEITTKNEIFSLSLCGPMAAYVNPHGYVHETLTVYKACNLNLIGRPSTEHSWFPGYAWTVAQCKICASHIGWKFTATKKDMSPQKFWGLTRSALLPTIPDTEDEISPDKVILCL
Chain of mutated STAT3 proteins (Homo sapiens, UniProt P40763, Y705F) (P40763 2-770 Y705F): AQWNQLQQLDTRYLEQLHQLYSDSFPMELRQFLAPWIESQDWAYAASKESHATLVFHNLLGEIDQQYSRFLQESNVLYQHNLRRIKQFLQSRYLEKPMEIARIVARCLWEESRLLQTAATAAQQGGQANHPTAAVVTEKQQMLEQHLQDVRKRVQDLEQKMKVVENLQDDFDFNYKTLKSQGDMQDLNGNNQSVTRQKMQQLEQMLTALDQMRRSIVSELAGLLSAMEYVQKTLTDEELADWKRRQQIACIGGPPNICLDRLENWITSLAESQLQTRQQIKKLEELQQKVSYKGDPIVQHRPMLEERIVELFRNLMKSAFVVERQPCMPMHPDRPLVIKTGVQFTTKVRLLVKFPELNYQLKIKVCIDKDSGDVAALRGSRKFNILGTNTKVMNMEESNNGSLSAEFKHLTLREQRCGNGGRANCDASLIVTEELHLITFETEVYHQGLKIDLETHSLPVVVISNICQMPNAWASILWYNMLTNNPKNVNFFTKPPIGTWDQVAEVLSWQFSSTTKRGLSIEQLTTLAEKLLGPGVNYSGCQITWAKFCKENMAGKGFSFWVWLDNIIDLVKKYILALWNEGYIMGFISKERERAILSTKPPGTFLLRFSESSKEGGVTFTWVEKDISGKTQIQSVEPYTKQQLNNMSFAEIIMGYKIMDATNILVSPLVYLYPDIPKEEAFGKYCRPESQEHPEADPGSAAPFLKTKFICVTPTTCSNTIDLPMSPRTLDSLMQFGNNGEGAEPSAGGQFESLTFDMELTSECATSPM

[6] = test system: STAT proteins in MOLM-16 and SU-DHL-1 tumors; assay: Multiplexed quantitative proteomics in xenograft tumors; type: in vivo, mice; details: 25 mg/kg i.v., 6 hr
STAT3 protein = STAT3 protein (Mus musculus, UniProt P42227); assay: STAT3 degradation in murine cells; type: cell-based
Chain of STAT3 protein (P42227 whole entry): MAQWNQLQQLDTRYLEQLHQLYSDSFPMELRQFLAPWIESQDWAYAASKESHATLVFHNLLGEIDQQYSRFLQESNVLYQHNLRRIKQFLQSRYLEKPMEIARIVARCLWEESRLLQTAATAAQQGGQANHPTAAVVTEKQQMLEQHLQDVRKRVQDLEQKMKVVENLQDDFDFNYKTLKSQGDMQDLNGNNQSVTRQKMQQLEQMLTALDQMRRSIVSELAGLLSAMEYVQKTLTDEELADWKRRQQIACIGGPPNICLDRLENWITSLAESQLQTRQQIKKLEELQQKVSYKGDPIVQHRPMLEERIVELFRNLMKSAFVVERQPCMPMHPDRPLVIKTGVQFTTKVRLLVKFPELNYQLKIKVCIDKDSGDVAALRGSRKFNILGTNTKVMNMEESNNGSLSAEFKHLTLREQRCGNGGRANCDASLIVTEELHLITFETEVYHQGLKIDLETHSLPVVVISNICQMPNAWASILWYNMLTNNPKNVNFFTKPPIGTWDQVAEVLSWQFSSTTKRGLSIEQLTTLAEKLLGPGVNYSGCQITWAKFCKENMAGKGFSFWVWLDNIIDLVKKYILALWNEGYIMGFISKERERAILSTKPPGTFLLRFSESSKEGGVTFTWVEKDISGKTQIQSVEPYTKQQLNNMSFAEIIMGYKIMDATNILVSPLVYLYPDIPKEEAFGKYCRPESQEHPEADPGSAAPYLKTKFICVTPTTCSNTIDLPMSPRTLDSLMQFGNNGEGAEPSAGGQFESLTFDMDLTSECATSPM

STAT5B = STAT5B (Homo sapiens, UniProt P51692); assay: Bio-Layer Interferometry binding, STAT5B
Chain of STAT5B (P51692 138-710): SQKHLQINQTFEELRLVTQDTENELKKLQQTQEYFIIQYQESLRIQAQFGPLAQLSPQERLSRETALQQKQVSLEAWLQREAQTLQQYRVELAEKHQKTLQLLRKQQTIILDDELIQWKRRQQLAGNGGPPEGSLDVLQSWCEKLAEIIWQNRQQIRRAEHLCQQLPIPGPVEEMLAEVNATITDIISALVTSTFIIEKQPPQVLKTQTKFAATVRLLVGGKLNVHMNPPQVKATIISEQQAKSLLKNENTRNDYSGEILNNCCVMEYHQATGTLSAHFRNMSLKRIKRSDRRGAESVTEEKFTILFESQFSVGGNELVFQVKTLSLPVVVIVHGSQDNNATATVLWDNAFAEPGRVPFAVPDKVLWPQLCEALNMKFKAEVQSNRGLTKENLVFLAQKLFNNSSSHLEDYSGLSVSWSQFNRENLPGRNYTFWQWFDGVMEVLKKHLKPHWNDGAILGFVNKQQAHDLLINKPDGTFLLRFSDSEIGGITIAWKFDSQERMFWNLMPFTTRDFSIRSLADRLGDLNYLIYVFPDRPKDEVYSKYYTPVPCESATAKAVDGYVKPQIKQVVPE
Outline: (§1)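 Purified recombinant human STAT proteins were biotinylated, then direct binding of the test compound was measured by Bio-Layer Interferometry to give Kd.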

STAT3 target genes = assay: qRT-PCR of STAT3 target genes in MOLM-16 tumors; type: in vivo, SCID mice; details: single dose 25 mg/kg i.v.
Outline: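 SCID mice with MOLM-16 tumours received vehicle or test compound i.v. Total RNA was isolated from tumour lysates and STAT3 target genes were quantified by qRT-PCR.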

SU-DHL-1 = assay: RNA-seq analysis, SU-DHL-1; type: cell-based, human; details: SU-DHL-1, 24 hr
[7] = test system: DNA binding activities of STAT1, STAT5A or STAT5B; assay: STAT1, STAT5A, STAT5B DNA binding activity assay; type: cell-based, human; details: MOLM-16
Outline: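 Nuclear extraction: cells were swelled 15 min on ice in hypotonic HEPES pH 7.9/10 mM KCl buffer with DTT and phosphatase/protease inhibitors. NP-40 was added (0.5% final), and nuclei were extracted 15 min at 4°C in 0.4 M NaCl HEPES buffer, then cleared at 5,000 × g. ELISA: 5 μg extract was bound 1 hr at room temperature in TransAM STAT ELISA wells. Wells then received STAT antibody (1:1000, 1 hr), HRP secondary (1 hr) and colour development.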

STAT4 = STAT4 (Homo sapiens, UniProt Q14765); assay: Bio-Layer Interferometry binding, STAT4
Chain of STAT4 (Q14765 133-705): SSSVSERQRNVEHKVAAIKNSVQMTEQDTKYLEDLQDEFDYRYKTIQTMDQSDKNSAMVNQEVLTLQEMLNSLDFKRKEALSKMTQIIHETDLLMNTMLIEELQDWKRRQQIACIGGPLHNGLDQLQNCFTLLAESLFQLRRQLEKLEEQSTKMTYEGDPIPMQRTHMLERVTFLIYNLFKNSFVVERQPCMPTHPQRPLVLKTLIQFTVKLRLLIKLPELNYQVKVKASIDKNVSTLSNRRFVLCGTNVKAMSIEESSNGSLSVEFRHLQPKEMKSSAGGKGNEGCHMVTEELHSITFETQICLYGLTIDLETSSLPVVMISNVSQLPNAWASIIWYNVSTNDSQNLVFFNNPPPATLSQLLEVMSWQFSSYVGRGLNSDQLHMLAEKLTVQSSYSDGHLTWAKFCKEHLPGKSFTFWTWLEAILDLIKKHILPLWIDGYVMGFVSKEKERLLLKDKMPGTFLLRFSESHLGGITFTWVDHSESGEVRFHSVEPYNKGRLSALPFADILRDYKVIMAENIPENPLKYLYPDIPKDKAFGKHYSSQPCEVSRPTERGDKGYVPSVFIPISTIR
Outline: as §1

MOLM-16 cells = assay: RNA-seq analysis, MOLM-16; type: cell-based, human
[8] = test system: ~5500 proteins quantified in each cell line; assay: Multiplexed quantitative proteomics in cell lines; type: cell-based, human; details: 10 μM, 2.5 hr, three cell lines, p≤0.05
Outline: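 Cells were exposed to test compound, then analysed by multiplexed quantitative proteomics. Significance was assessed by Student's t-test.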

STAT1 = STAT1 (Homo sapiens, UniProt P42224); assay: Bio-Layer Interferometry binding, STAT1
Outline: as §1

STAT6 = STAT6 (Homo sapiens, UniProt P42226); assay: Bio-Layer Interferometry binding, STAT6
Chain of STAT6 (P42226 113-658): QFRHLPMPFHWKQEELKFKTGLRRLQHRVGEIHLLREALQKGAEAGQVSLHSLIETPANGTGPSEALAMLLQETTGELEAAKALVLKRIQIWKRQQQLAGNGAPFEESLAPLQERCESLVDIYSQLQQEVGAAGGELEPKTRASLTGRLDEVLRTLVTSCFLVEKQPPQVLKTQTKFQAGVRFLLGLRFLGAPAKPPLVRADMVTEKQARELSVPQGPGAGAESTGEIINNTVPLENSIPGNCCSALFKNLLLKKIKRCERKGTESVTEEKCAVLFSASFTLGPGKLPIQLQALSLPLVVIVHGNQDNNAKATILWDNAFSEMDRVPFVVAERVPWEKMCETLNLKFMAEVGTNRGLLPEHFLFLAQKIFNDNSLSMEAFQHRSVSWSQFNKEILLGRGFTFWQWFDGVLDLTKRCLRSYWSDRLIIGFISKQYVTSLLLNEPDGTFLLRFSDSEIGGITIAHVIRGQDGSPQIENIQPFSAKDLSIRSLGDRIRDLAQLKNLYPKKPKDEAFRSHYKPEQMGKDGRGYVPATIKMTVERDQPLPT
Outline: as §1

[9] = test system: mitochondrial STAT3; complex I and II; assay: Mitochondrial STAT3 and OXPHOS complex I/II enzyme activity; type: cell-based; details: 24 hours
mouse STAT3 protein = mouse STAT3 protein (Mus musculus, UniProt P42227); assay: Pharmacodynamics in mouse tissues; type: in vivo, CD-1 mice; details: single dose 100 mg/kg i.v.
Chain of mouse STAT3 protein (P42227 whole entry): as the sequence (P42227 whole entry) above
Outline: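 Female outbred CD-1 mice received a single i.v. dose. At set time points, liver, spleen, heart and kidney were collected and analysed by immunoblotting.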

STAT5A = STAT5A (Homo sapiens, UniProt P42229); assay: Bio-Layer Interferometry binding, STAT5A
Chain of STAT5A (P42229 136-705): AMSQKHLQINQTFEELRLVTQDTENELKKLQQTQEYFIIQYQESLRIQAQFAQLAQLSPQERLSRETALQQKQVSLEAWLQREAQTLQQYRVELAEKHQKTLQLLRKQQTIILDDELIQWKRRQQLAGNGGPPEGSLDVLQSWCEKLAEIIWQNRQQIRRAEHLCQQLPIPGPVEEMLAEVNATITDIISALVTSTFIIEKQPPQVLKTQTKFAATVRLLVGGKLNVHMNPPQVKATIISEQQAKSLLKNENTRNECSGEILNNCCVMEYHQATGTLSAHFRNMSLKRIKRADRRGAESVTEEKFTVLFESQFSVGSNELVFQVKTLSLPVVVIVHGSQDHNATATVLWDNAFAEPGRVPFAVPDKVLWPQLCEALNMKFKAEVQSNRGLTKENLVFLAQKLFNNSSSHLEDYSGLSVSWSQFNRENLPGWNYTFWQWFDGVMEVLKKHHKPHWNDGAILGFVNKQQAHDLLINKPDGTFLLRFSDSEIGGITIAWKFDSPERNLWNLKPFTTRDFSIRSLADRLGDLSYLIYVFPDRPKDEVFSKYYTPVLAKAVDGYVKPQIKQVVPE
Outline: as §1

## NC(=O)CC[C@H](NC(=O)[C@@H]1CC[C@@H]2CCN(C(=O)CCCCCC#Cc3cccc4c3CN(C3CCC(=O)NC3=O)C4=O)C[C@H](NC(=O)c3cc4cc(C(F)(F)P(=O)(O)O)ccc4[nH]3)C(=O)N21)C(=O)NC(c1ccccc1)c1ccccc1 (stereo partly drawn) [SD-36, ((2-(((5S,8S,10aR)-8-(((S)-5-amino-1-(benzhydrylamino)-1,5-dioxopentan-2-yl)carbamoyl)-3-(8-(2-(2,6-dioxopiperidin-3-yl)-1-oxoisoindolin-4-yl)oct-7-ynoyl)-6-oxodecahydropyrrolo[1,2-a][1,5]diazocin-5-yl)carbamoyl)-1H-indol-5-yl)difluoromethyl)phosphonic acid]
[1]
  drug exposure in plasma, tumor tissues and several organs: good drug exposure
[2]
  apoptosis: strong apoptotic cell death
STAT3
  Kd: ~50 nM
STAT3; BLI Kd
  binding selectivity for STAT3 over STAT1 and STAT4: approximately 20 fold
[3]
  transcriptional activities of STAT1 or STAT5A/B: minimal effect
Mutated STAT3 proteins [4]; 1 μM, 24 hr
  degradation of endogenous D661Y and K658R mutant STAT3: efficiently degrades
Mutated STAT3 proteins [4]; transfected MDA-MB-231, 1 μM, 16 hr
  degradation of STAT3 with mutations of Arg609 or Ser611/Ser613: resistant to degradation
Mutated STAT3 proteins [5]
  degradation of homozygous Y705F mutant STAT3: effectively degrades
[6]
  effect on other STAT proteins in tumors: no significant effect on other STAT proteins
STAT3 protein
  STAT3 protein degradation in murine cells: efficiently degraded
STAT5B
  Kd: > 10000 nM
STAT3 target genes
  expression of a set of STAT3 target genes in tumors: significantly down-regulated
SU-DHL-1
  genes down-regulated by ≥2-fold (p≤0.05): 701 genes
  genes up-regulated by ≥2-fold (p≤0.05): 726 genes
[7]
  DNA binding activities of STAT1, STAT5A or STAT5B: no significant effect
STAT4
  Kd: 1000 to 2000 nM
MOLM-16 cells; MOLM-16, 1 μM, 8 hr
  genes down-regulated by ≥2-fold (p≤0.05): 125 genes
  genes up-regulated by ≥2-fold (p≤0.05): 34 genes
MOLM-16 cells; MOLM-16, 24 hr
  genes down-regulated ≥2-fold (p≤0.05): 301 genes
  genes up- or down-regulated ≥2-fold (p≤0.05), total: 348 genes
  genes up-regulated ≥2-fold (p≤0.05): 47 genes
[8]
  proteome-wide selectivity: STAT3 was the only protein whose level was significantly decreased by ≥2-fold
STAT1
  Kd: 1000 to 2000 nM
STAT6
  Kd: > 10000 nM
[9]
  effect on complex I and II activity: did not have a substantial effect
  mitochondrial STAT3: effectively depleted
Mouse STAT3 protein
  mouse STAT3 protein in liver, spleen, heart and kidney: profound and durable depletion
STAT5A
  Kd: ~5000 nM
